From PubChem
NPY-Y1 PAM-ag – potentiates or activates human NPY-Y1 receptor | activation, % at 3.6 µM | P25929 | 0.37% of 220,000 active | NPY-Y1 expressing cells, potentiator/agonist activation; in the data active = activation above about 33%, passing the limit was not always enough;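 also: cells stimulated with NPY at EC10 then isoproterenol at EC100; 0% = low agonist plus stimulus and 100% = saturating agonist plus stimulus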
NPY-Y2 PAM-ag – human NPY-Y2 potentiation or agonism, primary screen; P49146; cells expressing NPY-Y2, potentiator/agonist read-out; activation, % at 3.6 µM; 0.45% of 220,000 active; AID 1359; in the data active = activation above about 27%;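 also: cells stimulated with NPY near EC25 plus isoproterenol at EC100; 0% = vehicle plus submaximal agonist and 100% = vehicle plus saturating agonist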
Target sequence (P49146 whole entry, looked up): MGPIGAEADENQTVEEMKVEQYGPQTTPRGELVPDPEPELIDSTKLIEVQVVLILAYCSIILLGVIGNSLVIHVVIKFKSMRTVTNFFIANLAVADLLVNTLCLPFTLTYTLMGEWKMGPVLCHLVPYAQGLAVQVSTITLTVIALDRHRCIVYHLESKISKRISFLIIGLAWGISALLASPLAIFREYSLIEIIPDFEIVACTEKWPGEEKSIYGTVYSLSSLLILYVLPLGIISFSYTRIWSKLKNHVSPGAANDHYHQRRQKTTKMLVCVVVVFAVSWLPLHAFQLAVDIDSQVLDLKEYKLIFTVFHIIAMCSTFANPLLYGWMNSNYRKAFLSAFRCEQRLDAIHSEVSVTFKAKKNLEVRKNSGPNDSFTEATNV
NPY Y1 blocker – NPY-Y1 (human) receptor antagonism; P25929; HEK293-CNG Y1 cells, membrane potential fluorescence; NPY at EC95, then isoproterenol; inhibition, % at 3.6 µM; AID 1040; 1% of 200,000 active;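 active = inhibition above the campaign mean inhibition of all tested compounds plus 3 SD, cut at about 20% in these data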;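 also: 0% = DMSO wells given NPY plus isoproterenol and 100% = isoproterenol alone without NPY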
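Benchmarks – high control isoproterenol alone, low control NPY with isoproterenol · Material – HEK293 Y1/CNG channel cell line · Times – dye 3 h, compound 60 min room temperature, stimulation 45 min · Probe or stimulus – NPY (25 nM), isoproterenol (1 µM), Ro 20-1724 (25 µM) · Evaluation – % inhibition of NPY effect · Signal – fluorescence, membrane potential probe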
NPY Y2 blocker – antagonists of human neuropeptide Y receptor Y2; NPY-Y2 expressing cells, antagonist mode; inhibition, % at 2.7 µM; 0.99% of 140,000 active; in the data active = inhibition above about 17%;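 also: 0% = vehicle with agonist challenge and 100% = reference antagonist with challenge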
* hit, by the source's call; · = no result shown. In the library only some 1.8% were active in any assay of this set; here they are far more common.

SMILES	NPY-Y1 PAM-ag	NPY-Y2 PAM-ag	NPY Y1 blocker	NPY Y2 blocker
CCOC(=O)c1c(NC(=O)CSc2ncccn2)sc2c1CCN(Cc1ccccc1)C2	-79	-32	33*	17*
CCCn1c(=N)n(CC(O)c2ccc(C)cc2)c2ccccc21 (centres undefined)	-12	-29	·	·
COc1ccccc1-n1c(SCC(N)=O)nnc1-c1ccccc1	13	12	-4	4
Cc1ccccc1NC(=S)N(Cc1ccccc1)Cc1cccs1	-14	-9	22*	·
C/C(=N\NC(=O)c1nn(C)cc1Br)c1cccc(NC(=O)C(C)(C)C)c1	103*	41*	-8	1
CSc1nc2ccccc2n1CC(=O)Nc1cc(C(F)(F)F)ccc1N1CCOCC1	-3	0	24*	23*
CN(C)CCOc1ncnc2c1oc1ccccc12	-6	-14	-1	2
COC(=O)COc1ccc2c(-c3ccc(OC)cc3)cc(=O)oc2c1	98*	98*	2	5
CC(C)(C)OC(=O)COc1cc(O)c2c(=O)cc(-c3ccccc3)oc2c1	9	1	0	16
CCOC(=O)C(C(=O)OCC)c1cc(Br)c2noc3c2c1C(=O)c1ccccc1-3	-17	-6	1	2
Cc1cccc(NC(=O)c2cc(-c3ccc(C)s3)nc3ccccc23)n1	-117	-87	28*	23*
COc1ccc(N2CCN(C(=O)CSc3nnc(-c4cc5ccccc5cc4O)n3C)CC2)cc1	86*	92*	0	-1
Cc1c(Cl)c([N+](=O)[O-])nn1CC(=O)NC(C)C1CC2CCC1C2 (centres undefined)	-12	-4	20*	21*
O=C(CN1CCC(NC(=O)Nc2ccccc2-c2ccccc2)CC1)NCc1ccco1	2	-9	2	4
N=C1SCC(=O)N1c1ncc(Cc2cccc(Cl)c2)s1	3	-16	9	·
CC1=C/C(=N\OS(=O)(=O)c2ccccc2)C(C(C)C)=CC1=O	30	31*	-6	7
Cc1cc(C)c2sc(N(CCN(C)C)C(=O)c3c(F)cccc3F)nc2c1	-7	-4	-6	·
O=C(NC1CCCCC1)C(c1ccc2ncccc2c1)N(Cc1ccc2c(c1)OCO2)C(=O)c1ccc2c(c1)OCCO2 (centres undefined)	-13	-7	3	5
O=C(O)CCCNC1=NCCC1	16	4	42*	4
CCCc1ccc(C(=O)NNc2ccc(F)cc2)cc1	51*	46*	·	·
COc1cc(OC)cc(C(=O)NNC(=S)NCc2ccco2)c1	-4	-11	3	·
CCN(CC)CCn1c(NCc2nc3ccccc3n2Cc2ccccc2)nc2ccccc21	-46	-1	22*	19*
O=C(COC(=O)/C=C/c1ccc(S(=O)(=O)N2CCOCC2)cc1)NC1CCCCCCC1	17	-10	0	·
C/C(=N\Nc1nc2c(s1)CCCC2)c1ccccc1	-6	-2	0	-2
COc1ccc(-c2cc(C(=O)Nc3nc4ccccc4s3)c3ccccc3n2)cc1OC	-160	-141	29*	27*
SMILES	NPY-Y1 PAM-ag	NPY-Y2 PAM-ag	NPY Y1 blocker	NPY Y2 blocker
CCOc1ccc(-c2nnc(SCc3nnc(-c4ccccc4)o3)n2-c2ccccc2F)cc1	-23	-13	26*	19*
Cc1cccc(Nc2c3c(nc4ccccc24)CCC3)c1	-29	-28	·	·
CCOC(=O)N1CCN(CC(O)COc2ccccc2C(C)(C)C)CC1 (centres undefined)	71*	72*	-12	2
COC(=O)CSc1nc2ccc(NC(=O)CSc3nnnn3Cc3ccccc3)cc2s1	109*	105*	-11	-2
O=C(CC(c1ccccc1)c1ccco1)Nc1nccs1 (centres undefined)	-11	-8	10	5
C/C(=C\C(=O)c1ccc(Br)cc1)NCc1ccccc1	-11	-5	5	9
Cc1ccc(N=C2SC(C(=O)Nc3ccc(OC(F)(F)F)cc3)C(N)=C2C(=O)Nc2c(C)cc(C)cc2C)cc1 (centres undefined)	29	37*	2	-2
COc1ccc(C(=O)NCC(=O)OCc2ccc(F)cc2)cc1	-4	7	-3	·
COc1ccccc1CC(=O)Nc1ccc(-c2noc(COc3ccc(Br)cc3)n2)cc1	-8	-9	15	7
O=c1c2ccccc2nc(-c2ccco2)n1Cc1ccccc1	-2	6	2	4
O=S(=O)(c1ccccc1)c1nc(NCc2cccnc2)sc1Cl	31	3	-4	·
CCc1ccc(N(C(=O)c2snc(C(N)=O)c2N)C(C(=O)NCCC(C)C)c2c[nH]c3ccccc23)cc1 (centres undefined)	4	-16	1	0
Cc1ccc2nc(-c3ccc(N4C(=N)SC5CS(=O)(=O)CC54)cc3)sc2c1 (centres undefined)	-20	-9	2	8
COc1cc2c(cc1OC)-c1cc(N3CCCCCC3)nc(=O)n1CC2	-23	-3	24*	32*
Cc1cc(Oc2ccccc2F)nc(NCc2ccccc2)n1	-8	-39	26*	24*
CCc1ccc(-c2nc(CSCC(=O)NCc3ccco3)c(C)o2)cc1	-3	-8	21*	·
CCc1nc(N2CCCCC2)c2oc3ccccc3c2n1	-30	-31	8	14
Cc1ccc(NCc2nnc(SCC(=O)O)n2Cc2ccccc2)cc1Cl	-14	1	0	·
O=C1OCCN1C(=O)[C@H]1[C@H](c2ccc([N+](=O)[O-])cc2)C(c2cccc(Cl)c2)=NN1c1ccccc1	29	31*	-7	-1
CCC1=C/C(=C/c2sc3ccccc3[n+]2CC)CC(C)(C)C1	-4	18	6	·
CC1CCCCC1NC(=O)COC(=O)c1ccccc1NC(=O)c1ccco1 (centres undefined)	-32	-8	30*	19*
O=[N+]([O-])c1ccccc1N/N=C/c1c[nH]c2ccccc12	105*	86*	-18	-14
Cc1ccc(OCC(O)Cn2c(=N)n(CCN3CCCCC3)c3ccccc32)cc1 (centres undefined)	-39	-15	62*	46*
CN(C)S(=O)(=O)c1cccc(NC(=O)c2ccncc2)c1	5	-4	1	1
Fc1ccc(C(c2nnnn2C2CCCC2)N2CCc3ccccc32)cc1 (centres undefined)	-15	15	9	15
Cc1ccc(C(=O)N/C(=C\c2ccc(-c3ccc(Cl)cc3)o2)C(=O)NCCCN(C)C)cc1	-14	-2	21*	·
CN(C)S(=O)(=O)N1CCC(c2ccc(F)cc2)C(COc2ccc3c(c2)OCO3)C1 (centres undefined)	-17	-21	44*	28*
COc1ccc(-c2nnc(CSc3nc4ccccc4c(=O)n3CC(C)C)o2)cc1OC	-30	-37	26*	28*
COC(=O)CNC(c1ccccc1)c1cc(Br)ccc1NC(=O)CNC(=O)OCc1ccccc1 (centres undefined)	1	-5	25*	29*
